{"data": "Measurements gathered from unrelated publications", "RPS6KA2 C-terminal kinase domain": "Ribosomal protein S6 kinase alpha-2, C-terminal kinase domain (RPS6KA2, Homo sapiens, UniProt Q15349)", "RPS6KA2 N-terminal kinase domain": "Ribosomal protein S6 kinase alpha-2, N-terminal kinase domain (RPS6KA2, Homo sapiens, UniProt Q15349)", "RPS6KA2": "Ribosomal protein S6 kinase alpha-2 (RPS6KA2, Homo sapiens, UniProt Q15349)", "note": "Each line is one published result; the experiments were not run side by side."}
{"SMILES": "CN(C)c1ncc(F)c(-c2cnn3ncccc23)n1", "target": "RPS6KA2 C-terminal kinase domain", "effect on": "binding", "technique": "competition with immobilised ligand", "concentration": "1 µM", "measurement": "remaining binding", "value": "97%"}
{"SMILES": "CN(C)C(=O)Cn1cc(-c2nc([C@@](C)(c3ccc(-c4cnc(N)nc4)cc3)C3CC3)no2)cn1", "target": "RPS6KA2 N-terminal kinase domain", "effect on": "cell-free assay", "technique": "competition with immobilised ligand", "concentration": "1 µM", "measurement": "remaining binding", "value": "85%"}
{"SMILES": "CCOc1cc(-c2nncn2C)ccc1Nc1ncc2cc(C)nc(NCC(C)(C)C)c2n1", "target": "RPS6KA2", "effect on": "enzyme activity", "action": "inhibitor", "technique": "FRET", "concentration": "1 µM", "measurement": "inhibition", "value": "< 15%"}
{"SMILES": "FC(F)(F)c1ccc2c(c1)nc(-c1cccnc1)n2C1CC1", "target": "RPS6KA2 N-terminal kinase domain", "effect on": "cell-free assay", "technique": "competition with immobilised ligand", "concentration": "1 µM", "measurement": "remaining binding", "value": "100%"}
{"SMILES": "Cc1ccc(C(=O)Nc2ccc(CN3CCN(C)CC3)c(C(F)(F)F)c2)cc1C#Cc1cnc2cccnn12", "target": "RPS6KA2", "effect on": "enzyme activity", "action": "inhibitor", "concentration": "23.5 nM", "measurement": "activity vs control", "value": "98%"}
{"SMILES": "Nc1ncnc2occ(-c3ccc(NC(=O)Nc4cc(C(F)(F)F)ccc4F)cc3)c12", "target": "RPS6KA2 N-terminal kinase domain", "effect on": "cell-free assay", "action": "inhibitor", "concentration": "20 µM", "measurement": "remaining signal", "value": "0.6%"}
{"SMILES": "N[C@H]1CCN(c2nccc(-c3cnn4ncccc34)n2)C1", "target": "RPS6KA2 N-terminal kinase domain", "effect on": "binding", "technique": "competition with immobilised ligand", "concentration": "1 µM", "measurement": "remaining binding", "value": "85%"}
{"SMILES": "COc1cc2ncnc(Nc3ccc(Oc4ccccc4)c(C)c3C)c2cc1OC", "target": "RPS6KA2", "effect on": "enzyme activity", "action": "inhibitor", "concentration": "1 µM", "measurement": "inhibition", "value": "2%"}
{"SMILES": "COc1ccnn2ncc(-c3ccnc(N(C)C)n3)c12", "target": "RPS6KA2 N-terminal kinase domain", "effect on": "binding", "technique": "competition with immobilised ligand", "concentration": "1 µM", "measurement": "remaining binding", "value": "74%"}
{"SMILES": "CCCOc1ccc(OC)c(F)c1C(=O)c1ccc(C(=O)N[C@@H]2CNC[C@H]2NC(=O)c2ccc3[nH]ncc3c2)cc1", "target": "RPS6KA2", "effect on": "enzyme activity", "action": "inhibitor", "concentration": "10 µM", "measurement": "remaining activity", "value": "6%"}
{"SMILES": "CC(C)(C)c1nc(-c2cccc(NS(=O)(=O)c3c(F)cccc3F)c2F)c(-c2ccnc(N)n2)s1", "target": "RPS6KA2", "effect on": "enzyme activity", "action": "inhibitor", "technique": "radiometric", "concentration": "1 µM", "measurement": "remaining activity", "value": "81%"}
{"SMILES": "CC1CCCN1c1nccc(-c2cnn3ncccc23)n1 (stereo not drawn)", "target": "RPS6KA2 C-terminal kinase domain", "effect on": "binding", "technique": "competition with immobilised ligand", "concentration": "1 µM", "measurement": "remaining binding", "value": "100%"}
{"SMILES": "O=C(NCCCC1CCCCC1)c1ccc(CNC(=O)c2cnn(-c3ccccc3)c2C(F)(F)F)cc1", "target": "RPS6KA2 C-terminal kinase domain", "effect on": "cell-free assay", "technique": "competition with immobilised ligand", "concentration": "0.1 µM", "measurement": "remaining binding", "value": "96%"}
{"SMILES": "Cc1cnc(NC2CCOCC2)nc1-n1cnc(C(=O)NC(CN)c2cc(F)cc(Cl)c2)c1 (stereo not drawn)", "target": "RPS6KA2", "effect on": "enzyme activity", "action": "inhibitor", "technique": "radiometric", "concentration": "1 µM", "measurement": "remaining activity", "value": "12%"}
{"SMILES": "Cc1cc(NC(=O)c2cccc3cc(-c4cccc5[nH]nc(N)c45)ccc23)ccc1F", "target": "RPS6KA2", "effect on": "enzyme activity", "action": "inhibitor", "concentration": "0.1 µM", "measurement": "activity vs control", "value": "95%"}
{"SMILES": "C[C@@H]1CCN(c2nccc(-c3cnn4ncccc34)n2)C1", "target": "RPS6KA2 C-terminal kinase domain", "effect on": "binding", "technique": "competition with immobilised ligand", "concentration": "1 µM", "measurement": "remaining binding", "value": "45%"}
{"SMILES": "CCCCN(CCCC)C(=O)CN1C[C@@H](c2cc(OC)c3c(c2)OCO3)[C@H](C(=O)O)[C@H]1CC(C)(C)CCC", "target": "RPS6KA2 C-terminal kinase domain", "effect on": "cell-free assay", "technique": "competition with immobilised ligand", "concentration": "1 µM", "measurement": "remaining binding", "value": "90.2%"}
{"SMILES": "Cc1ccc(C(=O)NCc2ccsc2)cc1C#Cc1cn(C(C)C)c2ncnc(N)c12", "target": "RPS6KA2", "effect on": "enzyme activity", "action": "inhibitor", "concentration": "1 µM", "measurement": "activity vs control", "value": "85%"}
{"SMILES": "NS(=O)(=O)c1cc(NC(=O)C2(c3ccccc3Cl)CC2)ccc1Oc1cccc(Cl)c1", "target": "RPS6KA2 C-terminal kinase domain", "effect on": "cell-free assay", "technique": "competition with immobilised ligand", "concentration": "1 µM", "measurement": "remaining binding", "value": "100%"}
{"SMILES": "Cc1ccc(Nc2nccc(N(C)c3ccc4c(C)n(C)nc4c3)n2)cc1S(N)(=O)=O", "target": "RPS6KA2", "effect on": "enzyme activity", "action": "inhibitor", "concentration": "0.3 µM", "measurement": "inhibition", "value": "27%"}
{"SMILES": "O=C(NC[C@@H]1[C@H]2CN(C(=O)OCc3cc(C(F)(F)F)cc(C(F)(F)F)c3)C[C@@H]12)c1ccc2[nH]nnc2c1", "target": "RPS6KA2 C-terminal kinase domain", "effect on": "cell-free assay", "technique": "competition with immobilised ligand", "concentration": "1 µM", "measurement": "remaining binding", "value": "84%"}
{"SMILES": "F[C@@H]1CCN(c2nccc(-c3cnn4ncccc34)n2)C1", "target": "RPS6KA2 N-terminal kinase domain", "effect on": "binding", "technique": "competition with immobilised ligand", "concentration": "1 µM", "measurement": "remaining binding", "value": "93%"}
{"SMILES": "CNC(=O)Nc1ccc2c(c1)[C@@]1(CC2)OC(=O)N(CC(=O)N(Cc2ccc(F)cc2)[C@@H](C)C(F)(F)F)C1=O", "target": "RPS6KA2 C-terminal kinase domain", "effect on": "cell-free assay", "technique": "competition with immobilised ligand", "concentration": "1 µM", "measurement": "remaining binding", "value": "100%"}
{"SMILES": "CNCc1ccc(-c2cc(-c3nc(-c4ccc(S(=O)(=O)C(C)C)cc4)cnc3N)on2)cc1", "target": "RPS6KA2", "effect on": "enzyme activity", "action": "inhibitor", "concentration": "0.4 µM", "measurement": "inhibition", "value": "17%"}
